According to ChEMBL document CHEMBL1125869, “Calcium-independent phosphodiesterase inhibitors as putative antidepressants: [3-(bicycloalkyloxy)-4-methoxyphenyl]-2-imidazolidinones” (J Med Chem, 1991):

How the values were obtained:
Phosphodiesterase 4 [1] = target: T1, Phosphodiesterase 4 (Rattus norvegicus, UniProt P14270+P14646+P14644+P54748); assay: Inhibition of [3H]- rolipram binding to rat cerebral cortex membranes; format: cell membranes, Membrane
Outline: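 Cerebral cortex membranes homogenized in ice-cold 50 mM Tris-HCl pH 8.0 with 1.2 mM MgCl2, spun at 30000g for 20 min at 4 °C, washed once and resuspended at 0.5 mg protein/mL. (±)-[3H]rolipram at 2 nM final, 30 min at 25 °C, triplicates per concentration. Nonspecific binding defined with Ro 20-1724 (10 μM). Filtration, then scintillation counting. IC50 taken from semilog plots over several log concentrations.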

Phosphodiesterase 4 [2] = target: T1, Phosphodiesterase 4; assay: Inhibition of calcium-independent Phosphodiesterase 4; format: protein assay
Outline: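 Enzyme taken from the 105000g supernatant of female Sprague-Dawley rat cerebral cortex and separated from the calcium-dependent form on Sephadex G-200. Substrate was 1.0 μM [3H]cAMP in Tris-HCl pH 7.5/MgCl2, run in triplicate for 8 min at 37 °C and stopped by heat. [3H]5'-AMP was separated on boronate affinity gel and counted. IC50 came from semilog plots over three log concentrations in triplicate.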

Mus musculus [3] = organism: Mus musculus; assay: Minimum effective peroral dose (MED) in mouse forced-swim test; format: functional; conditions: po, read-out: MED
Outline: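 Mice dosed orally, with compound in vehicle at 1 mL/100 g. One hour later they were placed in water at 25 °C. After 2 min habituation, immobility was rated ten times at 30-s intervals and expressed as percent of control. At least four half-log-spaced doses were given, with nine mice per dose. MED was the lowest dose giving a statistically significant decrease in immobility.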

Mus musculus [4] = assay: Reversal of reserpine-induced hypothermia in mice by intraperitoneal dose; format: functional; conditions: ip, read-out: MED
Outline: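 Individually housed mice at 20 °C received reserpine 2 mg/kg sc 18 h before test. Rectal temperature was measured before and 1 h after dosing with test drug in 5% DMSO/5% Emulphor 620/90% saline. At least four half-log-spaced doses were given, with nine mice per dose. MED was the dose giving a statistically significant temperature increase.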

SMILES	IC50 (Phosphodiesterase 4 [1]) [nM]	IC50 (Phosphodiesterase 4 [2]) [nM]	minimal effective dose (Mus musculus [3]) [mg/kg]	minimal effective dose (Mus musculus [4]) [µg/kg]
COc1ccc(C2CNC(=O)N2C)cc1OC1CC2CCC1CC2 (stereo not given)	81	2500	–	> 3200
COc1ccc(C2CNC(=O)N2C)cc1O[C@H]1CC2CC1C1CCCC21 (stereo not given in full)	–	–	32	320
COc1ccc(C2CNC(=O)N2C)cc1O[C@H]1CC2CCC1C2 (stereo not given in full)	–	–	> 32	1000
COc1ccc(C2CNC(=O)N2C)cc1O[C@@H]1CC2CC1C1CCCC21 (stereo not given in full)	10	490	10	320
COc1ccc(C2CNC(=O)N2C)cc1O[C@@H]1CC2CC1c1ccccc12 (stereo not given in full)	21	290	> 32	1000
COc1ccc(C2CNC(=O)N2C)cc1OC1CC2C=CC1C2 (stereo not given)	3.1	130	0.1	100
COc1ccc(C2CNC(=O)C2)cc1OC1CCCC1 (stereo not given) [ROLIPRAM]	–	–	1.8	0.1

More lines, main results first:

IC50 (Phosphodiesterase 4 [1]) [nM]	IC50 (Phosphodiesterase 4 [2]) [nM]	SMILES	minimal effective dose (Mus musculus [3]) [mg/kg]	minimal effective dose (Mus musculus [4]) [µg/kg]
100	3100	COc1ccc(C2CNC(=O)N2C)cc1OC1CC2C3CCC(C3)C12 (stereo not given)	> 32	–
> 100	1400	COc1ccc(C2CNC(=O)N2C)cc1OC1CC2C3CCC(C3)C2C1 (stereo not given)	> 32	3200
> 100	2400	COc1ccc(C2CNC(=O)N2C)cc1OC1CC2CCC(C2)C1 (stereo not given)	> 32	> 3200
2.6	220	COc1ccc(C2CNC(=O)N2C)cc1O[C@@H]1CC2CCC1C2 (stereo not given in full)	1	0.03
> 100	11000	COc1ccc(C2CNC(=O)N2C)cc1OC1C2CC3CC(C2)CC1C3 (stereo not given)	> 32	3200
